Laboratory results from ChEMBL document CHEMBL2417424, “Synthesis, structure, and antibiotic activity of aryl-substituted LpxC inhibitors” (J Med Chem, 2013).
≈ marks a conversion by molar mass, not a printed value.

Assays:
Escherichia coli [1] = assay: Antimicrobial activity against wild type Escherichia coli W3110 after 22 hrs by MTT assay; format: functional; settings: W3110, 22 h
Outline: (§1)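 Broth microdilution (modified NCCLS) in 96-well plates, LB medium with 5% DMSO; 2-fold compound series spanning 0.0005–1, 0.0025–5 or 0.024–50 µg/mL. Cells grown to OD600 0.6, diluted 100-fold, added to wells; 22 h at 37 °C, then MTT (1 mg/mL) 3 h at 37 °C. MIC = lowest concentration with no visible colour change; triplicate.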

Pseudomonas aeruginosa = assay: Antimicrobial activity against Pseudomonas aeruginosa PAO1 after 22 hrs by MTT assay; format: functional; settings: PAO1, 22 h; outline: as §1
Escherichia coli [2] = assay: Antimicrobial activity against Escherichia coli CMR300 after 22 hrs by MTT assay; format: functional; settings: CMR300, 22 h; outline: as §1
Escherichia coli [3] = assay: Ratio of MIC for wild type Escherichia coli W3110 to MIC for Escherichia coli CMR300; format: functional
Escherichia coli [4] = assay: Antimicrobial activity against Escherichia coli W3110PA after 22 hrs by MTT assay; format: functional; outline: as §1
Vibrio cholerae = assay: Antimicrobial activity against Vibrio cholerae P4 after 22 hrs by MTT assay; format: functional; settings: P4, 22 h
Outline: (§2)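 Broth microdilution in triplicate (modified NCCLS) in LB with 5% DMSO, using 2-fold compound series over 0.0005–1, 0.0025–5 or 0.024–50 µg/mL. Cells grown to OD600 0.6 were diluted 100-fold into the wells and incubated 22 h at 37 °C. A 1 mg/mL MTT solution was added for 3 h more at 37 °C. MIC = lowest concentration with no visible yellow-to-black colour change.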

Klebsiella pneumoniae = assay: Antimicrobial activity against Klebsiella pneumoniae 43816 after 22 hrs by MTT assay; format: functional; settings: Klebsiella pneumoniae, 43816, 22 h; outline: as §1
Francisella novicida [5] = assay: Antimicrobial activity against Francisella novicida U 112 after 22 hrs by MTT assay; format: functional, Francisella tularensis subsp. novicida; settings: Francisella tularensis, U 112, 22 h; outline: as §2
Salmonella typhimurium = assay: Antimicrobial activity against Salmonella enterica typhimurium LT2 after 22 hrs by MTT assay; format: functional, Salmonella enterica subsp. enterica serovar Typhimurium; settings: LT2, 22 h; outline: as §1
[6] = biological target: T1, UDP-3-O-acyl-N-acetylglucosamine deacetylase (Escherichia coli K-12, UniProt P0A725); assay: Inhibition of Escherichia coli LpxC enzyme using UDP-3-O-[(R)-3-hydroxymyristoyl]-N-acetyl glucosamine and [gamma-32P] UDP-3-O-[(R)-3-hydroxymyristoyl]-N-acetylglucosamine as substrate after 1 to 4 hrs
T1 sequence (P0A725 whole entry): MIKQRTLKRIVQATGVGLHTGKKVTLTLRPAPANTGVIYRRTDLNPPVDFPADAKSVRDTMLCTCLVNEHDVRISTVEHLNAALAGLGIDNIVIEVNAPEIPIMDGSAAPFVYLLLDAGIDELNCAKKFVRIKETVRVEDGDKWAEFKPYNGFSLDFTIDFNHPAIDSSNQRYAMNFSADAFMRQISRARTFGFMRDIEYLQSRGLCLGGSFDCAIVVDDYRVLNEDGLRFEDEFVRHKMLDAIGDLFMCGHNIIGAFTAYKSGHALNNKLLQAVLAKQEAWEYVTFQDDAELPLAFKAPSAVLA

Francisella novicida [7] = assay: Ratio of LPC-011 MIC to compound MIC for Francisella novicida U 112 after 22 hrs by MTT assay; format: functional, Francisella tularensis subsp. novicida
[8] = biological target: T2, UDP-3-O-acyl-N-acetylglucosamine deacetylase (Escherichia coli K-12) (UniProt P0A725); assay: Ratio of LPC-011 Ki to compound Ki for Escherichia coli LpxC enzyme
T2 sequence (whole entry): T1 sequence (P0A725 whole entry)

[9] = Ratio of MIC for Pseudomonas aeruginosa PAO1 to MIC for Escherichia coli W3110PA; format: functional

| SMILES | MIC (Escherichia coli [1]) [µg/mL] | MIC (Pseudomonas aeruginosa) [µg/mL] | MIC (Escherichia coli [2]) [µg/mL] | Ratio (Escherichia coli [3]) | MIC (Escherichia coli [4]) [µg/mL] | MIC (Vibrio cholerae) [µg/mL] | MIC (Klebsiella pneumoniae) [µg/mL] | MIC (Francisella novicida [5]) [µg/mL] | MIC (Salmonella typhimurium) [µg/mL] | Ki [6] [nM] | Ratio (Francisella novicida [7]) | Ratio Ki [8] | Ratio [9] |
| --- | --- | --- | --- | --- | --- | --- | --- | --- | --- | --- | --- | --- | --- |
| Nc1ccc(C#CC#Cc2ccc(C(=O)N[C@H](C(=O)NO)[C@H](O)c3ccc(O)cc3)cc2)cc1 | 50 (≈ 110 µM) | > 50 | 0.15 (≈ 0.329 µM) | 333 | > 50 | – | – | – | – | – | – | – | – |
| C[C@@](O)(c1ccc(O)cc1)[C@H](NC(=O)c1ccc(C#CC#Cc2ccc(N)cc2)cc1)C(=O)NO | 0.5 (≈ 1.06 µM) | 5 (≈ 10.6 µM) | 0.008 (≈ 0.017 µM) | 62 | 3.2 (≈ 6.82 µM) | – | – | – | – | – | – | – | – |
| Nc1ccc(C#CC#Cc2ccc(C(=O)N[C@@H](Cc3c[nH]c4ccccc34)C(=O)NO)cc2)cc1 | 12.5 (≈ 27 µM) | > 50 | 0.06 (≈ 0.13 µM) | 208 | > 50 | – | – | – | – | – | – | – | – |
| Nc1ccc(C#CC#Cc2ccc(C(=O)N[C@@H](Cc3c[nH]cn3)C(=O)NO)cc2)cc1 | 0.4 (≈ 0.967 µM) | 6.3 (≈ 15.2 µM) | 0.02 (≈ 0.0484 µM) | 20 | 6.3 (≈ 15.2 µM) | – | – | – | – | – | – | – | – |
| C[C@@H](O)[C@H](NC(=O)c1ccc(C#CC#Cc2ccc(N)cc2)cc1)C(=O)NO | 0.03 (≈ 0.0795 µM) | 0.32 (≈ 0.848 µM) | 0.001 (≈ 0.00265 µM) | 30 | 0.32 (≈ 0.848 µM) | 0.01 (≈ 0.0265 µM) | 0.13 (≈ 0.344 µM) | 2.5 (≈ 6.62 µM) | 0.024 (≈ 0.0636 µM) | – | – | – | – |
| Nc1ccc(C#CC#Cc2ccc(C(=O)N[C@@H](Cc3ccccc3)C(=O)NO)cc2)cc1 | 6.3 (≈ 14.9 µM) | > 50 | 0.014 (≈ 0.0331 µM) | 450 | > 50 | – | – | – | – | – | – | – | – |
| C[C@@H](O)[C@H](NC(=O)c1ccc(C#Cc2ccc(CN3CCOCC3)cc2)cc1)C(=O)NO | 0.2 (≈ 0.457 µM) | 1.6 (≈ 3.66 µM) | 0.01 (≈ 0.0229 µM) | – | 1.3 (≈ 2.97 µM) | 0.16 (≈ 0.366 µM) | 0.64 (≈ 1.46 µM) | 3.1 (≈ 7.09 µM) | 0.16 (≈ 0.366 µM) | – | – | – | – |
| C[C@](O)(c1ccc(O)cc1)[C@H](NC(=O)c1ccc(C#CC#Cc2ccc(N)cc2)cc1)C(=O)NO | 0.03 (≈ 0.0639 µM) | 0.7 (≈ 1.49 µM) | 0.0001 (≈ 0.000213 µM) | 300 | 0.5 (≈ 1.06 µM) | 0.016 (≈ 0.0341 µM) | 0.16 (≈ 0.341 µM) | 0.63 (≈ 1.34 µM) | 0.05 (≈ 0.106 µM) | 0.024 | 2 | 1.6 | – |
| C[C@](O)(c1c[nH]nn1)[C@H](NC(=O)c1ccc(C#CC#Cc2ccc(N)cc2)cc1)C(=O)NO | 0.06 (≈ 0.135 µM) | 0.5 (≈ 1.12 µM) | 0.004 (≈ 0.009 µM) | – | 0.5 (≈ 1.12 µM) | 0.03 (≈ 0.0675 µM) | 0.25 (≈ 0.562 µM) | 1 (≈ 2.25 µM) | 0.1 (≈ 0.225 µM) | 0.024 | 2 | 1.6 | – |
| Nc1ccc(C#CC#Cc2ccc(C(=O)N[C@@H](Cc3ccc(O)cc3)C(=O)NO)cc2)cc1 | 0.8 (≈ 1.82 µM) | 12.5 (≈ 28.4 µM) | 0.01 (≈ 0.0228 µM) | 80 | 4.7 (≈ 10.7 µM) | – | – | – | – | – | – | – | 3 |
| Nc1ccc(C#CC#Cc2ccc(C(=O)N[C@H](C(=O)NO)[C@@H](O)c3ccc(O)cc3)cc2)cc1 | 0.13 (≈ 0.285 µM) | 1 (≈ 2.2 µM) | 0.003 (≈ 0.00659 µM) | 43 | 0.9 (≈ 1.98 µM) | – | – | – | – | – | – | – | – |
